Assays:
Assay type in all cases: cell-based, Human
cancer cell lines = test: MTT growth inhibition assay, summary over the cancer cell line panel; settings: 48 h; for cytotoxicity against the cancer cell lines: MTT
H460 cells [1] = test: Cell cycle analysis by propidium iodide staining and flow cytometry, H460; settings: H460, 1.0, 2.5, 5.0 µM, 24 h
In short: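 After 24 h exposure to test compound at 1.0, 2.5 or 5.0 µM, H460 cells were washed in PBS and fixed overnight in 70% ice-cold ethanol at −20 °C. They were then stained in the dark for 30 min with 0.1% Triton X-100, 0.2 mg/mL RNase and 20 µg/mL propidium iodide. DNA content was measured by flow cytometry and histograms were modelled for phase distribution.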

HL-60 cells = test: Hoechst 33258 staining; settings: HL-60, 0.25-1.0 µM, 24 h
In short: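 HL-60 cells seeded at 1×10⁵ per well and incubated 24 h with test compound at 0.25, 0.5 and 1.0 µM. After phase-contrast imaging, nuclei stained with Hoechst 33258 (5 µg/mL, 10 min), washed twice with PBS and fixed in 4% PFA/PBS for 10 min at 25 °C. Apoptotic chromatin condensation or fragmentation assessed; fluorescence at ex 365/em 460 nm.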

H460 cells [2] = test: Hoechst 33258 staining; settings: H460, 1.0-5.0 µM, 24 h
In short: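 H460 cells plated at 5×10⁴ per well and exposed to test compound at 1.0, 2.5 and 5.0 µM for 24 h. Cells photographed under phase contrast, then stained with 5 µg/mL Hoechst 33258 for 10 min, washed twice in PBS and fixed in 4% PFA/PBS for 10 min at 25 °C. Nuclei scored for chromatin condensation or fragmentation; fluorescence read at ex 365/em 460 nm.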

[3] = tested on: cyclin B1, CDK1, caspase 3 in HL-60 cells; test: Western blot of cyclin B1, CDK1 and caspase 3, HL-60; settings: HL-60, 24 h
In short: (§1)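 Cells grown in RPMI-1640 with 10% FBS at 37 °C, 5% CO₂, then treated with test compound at graded concentrations for 24 h. Harvested cells lysed on ice for 30 min and spun at 12,000 g for 20 min. Protein quantified by Bradford, denatured in Tris-HCl pH 6.8/DTT/SDS loading buffer, run on 10% SDS-PAGE and transferred to nitrocellulose. Detection by chemiluminescence, with β-actin as loading control.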

[4] = tested on: cyclin B1, CDK1, caspase 3 in H460 cells; test: Western blot of cyclin B1, CDK1 and caspase 3, H460; settings: H460, 24 h
In short: as §1

## O=c1cc(-c2ccccc2)c2cc3c(cc2[nH]1)OCO3 [Compound 12a, 6,7-Methylenedioxy-4-phenylquinolin-2(1H)-one]
Cancer cell lines
  cytotoxicity against the cancer cell lines: poor cytotoxicity

## O=c1cc(-c2cccc(F)c2)c2cc3c(cc2[nH]1)OCO3 [Compound 12m, 4-(3-Fluorophenyl)-6,7-methylenedioxyquinolin-2(1H)-one]
Cancer cell lines
  cytotoxicity against the cancer cell lines: weak cytotoxicity

## O=c1cc(-c2ccccc2F)c2cc3c(cc2[nH]1)OCO3 [Compound 12l, 4-(2-Fluorophenyl)-6,7-methylenedioxyquinolin-2(1H)-one]
Cancer cell lines
  cytotoxicity against the cancer cell lines: weak cytotoxicity

## COc1ccc(-c2cc(=O)[nH]c3cc4c(cc23)OCO4)c(OC)c1 [Compound 12e, 6,7-Methylenedioxy-4-(2,4-dimethoxyphenyl)quinolin-2(1H)-one]
H460 cells [1]
  percentage of G2/M cells: increased
HL-60 cells
  apoptotic morphology by Hoechst 33258 staining: typical apoptotic characteristics
H460 cells [2]
  apoptotic morphology by Hoechst 33258 staining: typical apoptotic characteristics
[3]
  CDK1 protein expression level: decreased in a concentration-dependent manner
  caspase 3 cleavage (17 kDa): induced caspase 3 cleavage
  cyclin B1 protein expression: transient increase followed by a decrease
[4]
  CDK1 protein expression level: increased in a concentration-dependent manner
  caspase 3 cleavage (17 kDa): induced caspase 3 cleavage

## O=c1cc(-c2ccc(F)cc2)c2cc3c(cc2[nH]1)OCO3 [Compound 12n, 4-(4-Fluorophenyl)-6,7-methylenedioxyquinolin-2(1H)-one]
Cancer cell lines
  cytotoxicity against the cancer cell lines: weak cytotoxicity

## COc1cc(-c2cc(=O)[nH]c3cc4c(cc23)OCO4)cc(OC)c1OC [Compound 12k, 6,7-Methylenedioxy-4-(3,4,5-trimethoxyphenyl)quinolin-2(1H)-one]
Cancer cell lines; Homo sapiens, read-out: IC50 range over cancer cell lines
  IC50: 0.93 to 7.6 µM
